Reference: ChEMBL document CHEMBL5724801, “EUbOPEN Chemogenomics Library - Multiplex” (2024)
Values joined by “and” are separate entries in the source; they are usually repeats but may differ in a detail not shown here. Equal values may be shown once.

System: HEK-293T
Experiment: Multiplex assay against HEK293T
Assay type: toxicity, cell-based
Conditions: human
Procedure, shortened: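 Phenotypes for tubulin, mitochondrial mass and membrane permeability are expressed as per cents of healthy-nucleus cells. Cells were stained live at seeding with Hoechst33342, BioTracker Green Microtubule Cytoskeleton Dye, MitoTracker Red and Annexin V Alexa Fluor 680, then imaged after compound addition on a CQ1 microscope at 37°C and 5% CO2. Machine-learning gating in CellPathfinder separated Hoechst high-intensity objects from normal cells, divided normal cells by nuclear state (healthy, pyknosed, fragmented) and divided pyknosed cells into mitotic or apoptotic.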

[1] = 12 h, 1 µM, compound concentration 1 uM
[2] = 12 h, 10 µM, compound concentration 10 uM
[3] = 24 h, 1 µM, compound concentration 1 uM
[4] = 24 h, 10 µM, compound concentration 10 uM
[5] = 48 h, 1 µM, compound concentration 1 uM
[6] = 48 h, 10 µM, compound concentration 10 uM

In the case of `O=C1c2c(Br)c(Br)c(Br)c(Br)c2C(=O)N1c1ncc[nH]1`, the “Population Apoptotic (%)” value [1] is reported as 13.1% and 15.91%, the “Population Fragmented Nuclei (%)” value [1] is reported as 2.88% and 4.84% and the “Population Healthy Nuclei (%)” value [1] is reported as 55.33% and 24.19%. For the same molecule, the “Population Hoechst High Intensity Objects (%)” value [1] was 0%, the “Population Membrane Permeable-Phenotype (%)” value [1] was 0.52% and 0% and the “Population Mitochondria Different-Phenotype (%)” value [1] was 30.21% and 20%. The “Population Mitotic Cells (%)” value [1] was 86.9% and 84.09%, the “Population Normal (%)” value [1] was 100% and the “Population Pyknosed Nuclei (%)” value [1] was 41.79% and 70.97%. The “Total Cell Count” value [1] was 347 and 124, the “Population Apoptotic (%)” value [2] was 11.88% and 18.7% and the “Population Fragmented Nuclei (%)” value [2] was 3.09% and 4.38%. The “Population Hoechst High Intensity Objects (%)” value [2] was 0.28% and 0%, the “Population Membrane Permeable-Phenotype (%)” value [2] was 0.82% and 0% and the “Population Mitochondria Different-Phenotype (%)” value [2] was 30.74% and 20%. For the same molecule, the “Population Mitotic Cells (%)” value [2] was 88.12% and 81.3%, the “Population Normal (%)” value [2] was 99.72% and 100% and the “Population Pyknosed Nuclei (%)” value [2] was 28.37% and 76.88%. The “Total Cell Count” value [2] was 357 and 160, the “Population Apoptotic (%)” value [3] was 7.29% and 20.59% and the “Population Fragmented Nuclei (%)” value [3] was 2.82% and 1.69%. For the same molecule, the “Population Healthy Nuclei (%)” value [3] was 81.23% and 40.68%, the “Population Hoechst High Intensity Objects (%)” value [3] was 0% and the “Population Membrane Permeable-Phenotype (%)” value [3] was 0.41% and 0%. The “Population Mitochondria Different-Phenotype (%)” value [3] was 13.29% and 6.25%, the “Population Mitotic Cells (%)” value [3] was 92.71% and 79.41% and the “Population Normal (%)” value [3] was 100%. For the same molecule, the “Population Tubulin-Different-Phenotype (%)” value [3] was 8.59% and 6.25%, the “Population Apoptotic (%)” value [4] was 15.38% and 16.98% and the “Population Fragmented Nuclei (%)” value [4] was 2.6% and 2.87%. For the same molecule, the “Population Healthy Nuclei (%)” value [4] was 81.63% and 36.21%, the “Population Hoechst High Intensity Objects (%)” value [4] was 0% and the “Population Membrane Permeable-Phenotype (%)” value [4] was 0.42% and 0%. For the same molecule, the “Population Mitochondria Different-Phenotype (%)” value [4] was 15.71% and 7.94%, the “Population Mitotic Cells (%)” value [4] was 84.62% and 83.02% and the “Population Normal (%)” value [4] was 100%. For the same molecule, the “Population Tubulin-Different-Phenotype (%)” value [4] was 7.64% and 3.17%, the “Population Apoptotic (%)” value [5] was 5.76% and 12.5% and the “Population Fragmented Nuclei (%)” value [5] was 3.26% and 4.05%. The “Population Healthy Nuclei (%)” value [5] was 88.03% and 68.21%, the “Population Hoechst High Intensity Objects (%)” value [5] was 0% and 2.26% and the “Population Membrane Permeable-Phenotype (%)” value [5] was 3.85% and 1.69%. For the same molecule, the “Population Mitochondria Different-Phenotype (%)” value [5] was 10.61% and 18.64%, the “Population Mitotic Cells (%)” value [5] was 94.24% and 87.5% and the “Population Normal (%)” value [5] was 100% and 97.74%. For the same molecule, the “Population Apoptotic (%)” value [6] was 13.95% and 14.89%, the “Population Fragmented Nuclei (%)” value [6] was 5.46% and 4.92% and the “Population Healthy Nuclei (%)” value [6] was 88.11% and 79.67%. For the same molecule, the “Population Hoechst High Intensity Objects (%)” value [6] was 0% and 0.97%, the “Population Membrane Permeable-Phenotype (%)” value [6] was 6.62% and 4.53% and the “Population Mitochondria Different-Phenotype (%)” value [6] was 10.78% and 11.11%. The “Population Mitotic Cells (%)” value [6] was 86.05% and 85.11%, the “Population Normal (%)” value [6] was 100% and 99.03% and the “Population Pyknosed Nuclei (%)” value [6] was 6.43% and 15.41%.
For `COCCNc1nc2ccc(C#CC3(O)CCCCC3)cc2n1-c1ccnc(N)n1`, the “Population Apoptotic (%)” value [1] was 9.87% and 12.26%, the “Population Fragmented Nuclei (%)” value [1] was 1.33% and 5.34% and the “Population Hoechst High Intensity Objects (%)” value [1] was 0%. The “Population Membrane Permeable-Phenotype (%)” value [1] was 1.82% and 0%, the “Population Mitotic Cells (%)” value [1] was 90.13% and 87.74% and the “Population Normal (%)” value [1] was 100%. For the same molecule, the “Population Pyknosed Nuclei (%)” value [1] was 40.32% and 80.92%, the “Total Cell Count” value [1] was 377 and 131 and the “Population Apoptotic (%)” value [2] was 17.15% and 7.53%. The “Population Fragmented Nuclei (%)” value [2] was 0.29% and 2.41%, the “Population Hoechst High Intensity Objects (%)” value [2] was 0% and the “Population Membrane Permeable-Phenotype (%)” value [2] was 0%. The “Population Mitotic Cells (%)” value [2] was 82.85% and 92.47%, the “Population Normal (%)” value [2] was 100% and the “Population Pyknosed Nuclei (%)” value [2] was 68.29% and 87.95%. The “Population Tubulin-Different-Phenotype (%)” value [2] was 29.09% and 56.25%, the “Total Cell Count” value [2] was 350 and 166 and the “Population Apoptotic (%)” value [3] was 11.24% and 8.33%. The “Population Fragmented Nuclei (%)” value [3] was 1.68% and 2.99%, the “Population Healthy Nuclei (%)” value [3] was 69.92% and 32.34% and the “Population Hoechst High Intensity Objects (%)” value [3] was 0% and 0.6%. The “Population Membrane Permeable-Phenotype (%)” value [3] was 2.88% and 1.85%, the “Population Mitochondria Different-Phenotype (%)” value [3] was 12.5% and 16.67% and the “Population Mitotic Cells (%)” value [3] was 88.76% and 91.67%. For the same molecule, the “Population Normal (%)” value [3] was 100% and 99.4%, the “Population Pyknosed Nuclei (%)” value [3] was 28.4% and 64.67% and the “Population Tubulin-Different-Phenotype (%)” value [3] was 6.49% and 5.56%. For the same molecule, the “Population Apoptotic (%)” value [4] was 30% and 31.16%, the “Population Fragmented Nuclei (%)” value [4] was 0.22% and 1.23% and the “Population Hoechst High Intensity Objects (%)” value [4] was 0.22% and 0%. The “Population Membrane Permeable-Phenotype (%)” value [4] was 1% and 0%, the “Population Mitochondria Different-Phenotype (%)” value [4] was 22.89% and 17.39% and the “Population Mitotic Cells (%)” value [4] was 70% and 68.84%. The “Population Normal (%)” value [4] was 99.78% and 100%, the “Population Pyknosed Nuclei (%)” value [4] was 55.31% and 84.66% and the “Population Tubulin-Different-Phenotype (%)” value [4] was 37.81% and 21.74%. The “Total Cell Count” value [4] was 453 and 163, the “Population Apoptotic (%)” value [5] was 6.04% and 14.1% and the “Population Fragmented Nuclei (%)” value [5] was 1.77% and 1.97%. The “Population Healthy Nuclei (%)” value [5] was 86.69% and 67.32%, the “Population Hoechst High Intensity Objects (%)” value [5] was 0.06% and 0% and the “Population Membrane Permeable-Phenotype (%)” value [5] was 6.87% and 2.34%. For the same molecule, the “Population Mitochondria Different-Phenotype (%)” value [5] was 9.94% and 24.56%, the “Population Mitotic Cells (%)” value [5] was 93.96% and 85.9% and the “Population Normal (%)” value [5] was 99.94% and 100%. The “Population Pyknosed Nuclei (%)” value [5] was 11.53% and 30.71%, the “Population Apoptotic (%)” value [6] was 18.78% and 26.09% and the “Population Fragmented Nuclei (%)” value [6] was 0.76% and 2.91%. The “Population Healthy Nuclei (%)” value [6] was 68.15% and 30.1%, the “Population Hoechst High Intensity Objects (%)” value [6] was 0.25% and 0% and the “Population Membrane Permeable-Phenotype (%)” value [6] was 2.79% and 1.61%. The “Population Mitochondria Different-Phenotype (%)” value [6] was 59.96% and 58.06%, the “Population Mitotic Cells (%)” value [6] was 81.22% and 73.91% and the “Population Normal (%)” value [6] was 99.75% and 100%. For the same molecule, the “Population Pyknosed Nuclei (%)” value [6] was 31.09% and 66.99%.
